Results as given in PMC3858174 (Bioorganic & medicinal chemistry, 2013).
pKi: −log10 of the molar value. Each block holds one compound with its values, some of them ahead of it.

Assays:
[1] = molecular target: 5HT7 (Homo sapiens, UniProt P34969); experiment: NIMH-PDSP binding assay, 5HT7
[2] = molecular target: BZP Rat Brain Site; experiment: NIMH-PDSP binding assay, BZP Rat Brain Site; conditions: read-out: Ki BZP Rat Brain Site
[3] = molecular target: T1, Adrenergic α1A (Homo sapiens, UniProt P35348); experiment: NIMH-PDSP binding assay, Adrenergic α1A
T1 sequence (P35348 1-466): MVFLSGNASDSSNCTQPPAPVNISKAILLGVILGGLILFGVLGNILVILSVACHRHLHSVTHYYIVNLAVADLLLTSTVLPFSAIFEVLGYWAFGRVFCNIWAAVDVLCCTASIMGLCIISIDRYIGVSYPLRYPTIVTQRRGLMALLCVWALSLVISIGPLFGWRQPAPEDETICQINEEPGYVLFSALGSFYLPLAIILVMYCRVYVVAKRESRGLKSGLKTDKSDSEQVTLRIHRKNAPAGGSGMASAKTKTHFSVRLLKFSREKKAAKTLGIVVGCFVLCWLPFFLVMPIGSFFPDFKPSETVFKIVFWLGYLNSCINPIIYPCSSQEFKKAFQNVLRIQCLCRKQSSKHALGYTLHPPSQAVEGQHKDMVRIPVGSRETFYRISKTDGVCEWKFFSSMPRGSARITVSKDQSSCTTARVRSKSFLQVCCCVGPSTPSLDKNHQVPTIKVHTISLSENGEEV

[4] = molecular target: Dopamine2 (Homo sapiens, UniProt P14416); experiment: NIMH-PDSP binding assay, Dopamine2
[5] = molecular target: Dopamine3 (Homo sapiens, UniProt P35462); experiment: NIMH-PDSP binding assay, Dopamine3
[6] = tested on: 5-HT1AR; conditions: 5-HT1AR-rich regions such as hippocampus, amygdala, cortex and cingulate regions; cited from earlier work
[7] = Stability of formulation; format: physicochemical; conditions: 10% ethanol-90% saline; analytical HPLC and radio-TLC
[8] = tested on: 5-HT1AR; experiment: PET imaging in anesthetized baboon; format: in vivo, baboon (Papio anubis)
Procedure, shortened: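 Two fasted male baboons: ketamine 10 mg/kg im, then 1.5–2.0% isoflurane via endotracheal tube, core temperature held at 37 °C. Saline iv line and arterial line placed. 10 min transmission scan, then 111 ± 18 MBq radiotracer as iv bolus. 3-D emission data collected for 180 min. MRI-coregistered regions of interest, left and right averaged.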

[9] = logPo/w by shake flask method; format: physicochemical

Chain of Dopamine3 (P35462 whole entry): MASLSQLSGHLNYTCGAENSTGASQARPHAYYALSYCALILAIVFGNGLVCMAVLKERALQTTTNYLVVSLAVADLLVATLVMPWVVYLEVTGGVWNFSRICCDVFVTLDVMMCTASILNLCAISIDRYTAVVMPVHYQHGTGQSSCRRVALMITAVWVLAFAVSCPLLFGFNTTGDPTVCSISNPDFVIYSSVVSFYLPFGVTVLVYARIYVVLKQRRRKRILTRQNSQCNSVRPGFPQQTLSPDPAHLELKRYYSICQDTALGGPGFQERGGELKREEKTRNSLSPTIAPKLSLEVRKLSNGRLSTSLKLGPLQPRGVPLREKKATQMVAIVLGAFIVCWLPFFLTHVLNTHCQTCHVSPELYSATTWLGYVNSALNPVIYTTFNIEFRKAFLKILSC
Chain of Dopamine2 (P14416 whole entry): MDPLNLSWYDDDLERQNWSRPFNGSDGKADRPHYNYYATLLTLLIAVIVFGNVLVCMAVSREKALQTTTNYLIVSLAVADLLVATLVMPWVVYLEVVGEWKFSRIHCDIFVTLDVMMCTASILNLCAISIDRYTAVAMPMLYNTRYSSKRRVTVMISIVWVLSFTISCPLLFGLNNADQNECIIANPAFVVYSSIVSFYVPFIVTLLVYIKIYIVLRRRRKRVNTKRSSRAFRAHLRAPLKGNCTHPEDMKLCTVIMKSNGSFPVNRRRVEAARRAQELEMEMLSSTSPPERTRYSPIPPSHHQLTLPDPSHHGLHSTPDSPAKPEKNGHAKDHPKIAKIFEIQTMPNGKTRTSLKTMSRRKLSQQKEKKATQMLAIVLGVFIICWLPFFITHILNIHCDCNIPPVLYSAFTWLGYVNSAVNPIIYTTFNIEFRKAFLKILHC
Chain of 5HT7 (P34969 whole entry, species assumed): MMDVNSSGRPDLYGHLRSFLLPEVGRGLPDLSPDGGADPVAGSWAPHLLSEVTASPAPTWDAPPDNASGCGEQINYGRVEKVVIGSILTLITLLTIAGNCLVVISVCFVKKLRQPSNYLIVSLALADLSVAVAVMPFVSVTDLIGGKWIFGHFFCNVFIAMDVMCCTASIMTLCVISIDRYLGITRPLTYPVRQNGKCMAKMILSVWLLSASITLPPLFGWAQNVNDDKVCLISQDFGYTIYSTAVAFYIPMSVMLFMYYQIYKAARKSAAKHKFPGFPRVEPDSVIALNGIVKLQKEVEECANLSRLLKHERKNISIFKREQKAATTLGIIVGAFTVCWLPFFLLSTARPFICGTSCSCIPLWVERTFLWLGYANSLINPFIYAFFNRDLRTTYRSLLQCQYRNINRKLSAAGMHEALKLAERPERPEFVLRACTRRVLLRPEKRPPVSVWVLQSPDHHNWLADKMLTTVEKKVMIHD

- selectivity to 5-HT1A over 5-HT7 [1]: 172 fold
SMILES: Cn1c(=O)cnn(CCCCN2CCN(c3ccccc3OCCF)CC2)c1=O [FECUMI-101, 2-(4-(4-(2-(2-fluoroethoxy)phenyl)piperazin-1-yl)butyl)-4-methyl-1,2,4-triazine-3,5(2H,4H)-dione]

- pKi [2]: < 5.00
- less affinity for α1A AR in comparison to 5-HT1AR [3]: 45 fold
- Ki Dopamine2 [4]: did not show any significant binding
- Ki Dopamine3 [5]: did not show any significant binding
SMILES: COc1ccccc1N1CCN(CCCCn2ncc(=O)n(C)c2=O)CC1 [CUMI-101]

SMILES: Cn1c(=O)cnn(CCCCN2CCN(c3ccccc3O[11CH3])CC2)c1=O [[^11C]CUMI-101]
- lower BPF in comparison with [11C]WAY-100635 scans [6]: ~ 50%

- Stability of radioproduct in formulation, no significant de[18F]fluorination [7]: up to 4 h
- BBB penetration ([8]; anesthetized baboon, 111 ± 18 MBq i.v.): penetrates the BBB
- in vivo radio[18F]defluorination (skull image) ([8]; baboon PET): No skull image
- logPo/w [9]: 1.2
SMILES: Cn1c(=O)cnn(CCCCN2CCN(c3ccccc3OCC[18F])CC2)c1=O [[^18F]FECUMI-101, [18F]2-(4-(4-(2-(2-fluoroethoxy)phenyl)piperazin-1-yl)butyl)-4-methyl-1,2,4-triazine-3,5(2H,4H)-dione]
